Source: ChEMBL document CHEMBL2375351, “Degradation of MAC13243 and studies of the interaction of resulting thiourea compounds with the lipoprotein targeting chaperone LolA” (Bioorg Med Chem Lett, 2013)
Values after ≈ are worked out from the molar mass of the structure shown. Active and inactive are the calls of the source. The calls are words filed in the database; no cut-off is given here.

Key:
[1] = system: Pseudomonas aeruginosa; experiment: Antibacterial activity against Pseudomonas aeruginosa PAO1 assessed as growth inhibition after 16 hrs; type: functional; details: PAO1, 16 h
Outline: (§1)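 Broth microdilution in liquid LB with B. subtilis 168 or P. aeruginosa PAO1. Overnight cultures were diluted 1:100, grown to OD600 0.4, then diluted 1:100,000 into serially diluted compound (1–256 µg/mL). Plates were incubated 16 h at 37 °C, static, except B. subtilis, which was shaken at 250 rpm. MIC is the lowest concentration giving OD600 below 0.05.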

[2] = system: Bacillus subtilis; experiment: Antibacterial activity against Bacillus subtilis 168 assessed as growth inhibition after 16 hrs; type: functional; details: subsp. subtilis str. 168, 16 h; outline: as §1
[3] = system: Escherichia coli; experiment: Antibacterial activity against Escherichia coli MG1655 overexpressing lolA assessed as growth inhibition after 16 hrs; type: functional; details: MG1655, 16 h
[4] = system: Escherichia coli; experiment: Antibacterial activity against Escherichia coli EB2120 conditional lolA strain with lolA deletion and complementing copy placed at araBAD locus at 1 to 256 ug/mL after 18 hrs in presence of 0.00002 to 0.2% of arabinose; type: functional, organism-based
Outline: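 Conditional lolA strain EB2120 (chromosomal lolA deleted, complementing copy at araBAD under arabinose control), grown to OD600 ~0.4–0.5. […] Fold sensitization is the MIC under LolA depletion relative to the fully complemented 0.2% arabinose condition.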

[5] = Half life of the compound in acetate buffer at pH 4 at 250 uM measured up to 48 hrs by reverse phase HPLC analysis; type: physicochemical
Outline: (§2)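 Compound at 250 µM final was incubated in DMSO, H2O, 50 mM acetate buffer (pH 4) or 50 mM citrate buffer (pH 11). Samples were analysed over time by reverse phase C18 HPLC using a 10 min gradient of 0.1% TFA water to acetonitrile, with detection at 270 nm. Parent peak areas were plotted against time and fit to exponential decay.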

[6] = Half life of the compound in water at 250 uM measured up to 48 hrs by reverse phase HPLC analysis; type: physicochemical; outline: as §2
[7] = Half life of the compound in DMSO at 250 uM measured up to 48 hrs by reverse phase HPLC analysis; type: physicochemical; outline: as §2
[8] = system: Escherichia coli; experiment: Potency index, ratio of MIC for Escherichia coli EB2120 conditional lolA strain with lolA deletion and complementing copy placed at araBAD locus in presence of 0.2% arabinose to MIC in presence of 0.00002% of arabinose; type: functional
[9] = system: Escherichia coli; experiment: Potency index, ratio of MIC for Escherichia coli AG1 overexpressing lolA to MIC for lolA-deficient Escherichia coli AG1; type: functional
[10] = Half life of the compound in citrate buffer at pH 11 at 250 uM measured up to 48 hrs by reverse phase HPLC analysis; type: physicochemical; outline: as §2
[11] = Binding affinity to Escherichia coli LolA
[12] = system: Escherichia coli; experiment: Binding affinity to LolA in Escherichia coli EB68 assessed as change in cell shape from rod to sphere at 10 ug/mL measured every 1 hr for 4 hrs by phase contrast microscopic analysis
Outline: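 E. coli EB68 (MG1655) was subcultured 1:100 into LB and grown to OD600 ~0.5, then washed once in fresh medium. Cells were resuspended in LB with compound at 10 µg/mL, placed on poly-lysine-treated slides and examined by phase contrast light microscopy at 1 h intervals for rod-to-sphere shape change.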

[13] = Binding affinity to recombinant Escherichia coli LolA by STDD NMR spectra analysis
[14] = system: Escherichia coli; experiment: Potency index, ratio of MAC13243 MIC to compound MIC for Escherichia coli MG1655 overexpressing lolA; type: functional

SMILES | MIC [1] | MIC [2] | MIC [3] | also measured
N=C(N)SCc1ccccc1Cl | 64 µg/mL (≈ 319 µM) | > 256 µg/mL | 16 µg/mL (≈ 79.7 µM) | 
COc1cc(Cc2cnc(N)nc2N)cc(OC)c1OC |  |  |  | Activity [4]: inactive
COc1ccc(CCN2CN=C(SCc3ccc(Cl)cc3)NC2)cc1OC | 32 µg/mL (≈ 78.8 µM) | 256 µg/mL (≈ 631 µM) | 8 µg/mL (≈ 19.7 µM) | half-life at 250 µM [5]: 4 h; half-life at 250 µM [6]: 13 h; half-life at 250 µM [7]: 257 h; Ratio [8]: 32; Ratio [9]: 16; half-life at 250 µM [10]: 59 h; Kd [11]: 8 µM; Activity [12]: Active
N=C(N)SCc1ccc(F)cc1 | 16 µg/mL (≈ 86.8 µM) | > 256 µg/mL | 16 µg/mL (≈ 86.8 µM) | 
CCn1cc(C(=O)O)c(=O)c2cc(F)c(N3CCNCC3)cc21 |  |  |  | Activity [4]: inactive
CC1(C)S[C@@H]2[C@H](NC(=O)[C@H](N)c3ccccc3)C(=O)N2[C@H]1C(=O)O |  |  |  | Activity [4]: inactive
CO[C@H]1/C=C/O[C@@]2(C)Oc3c(C)c(O)c4c(O)c(c(/C=N/N5CCN(C)CC5)c(O)c4c3C2=O)NC(=O)/C(C)=C\C=C\[C@H](C)[C@H](O)[C@@H](C)[C@@H](O)[C@@H](C)[C@H](OC(C)=O)[C@@H]1C |  |  |  | Activity [4]: inactive
N=C(N)CCc1ccc(Cl)cc1 | 128 µg/mL (≈ 701 µM) | > 256 µg/mL | > 256 µg/mL | 
N=C(N)SCc1ccc([N+](=O)[O-])cc1 | 64 µg/mL (≈ 303 µM) | > 256 µg/mL | 32 µg/mL (≈ 151 µM) | 
Oc1cc(Cl)ccc1Oc1ccc(Cl)cc1Cl |  |  |  | Activity [4]: inactive
COc1ccc(CCN)cc1OC |  |  | > 256 µg/mL | 
N=C(N)SCc1ccc(I)cc1 | 32 µg/mL (≈ 110 µM) | > 256 µg/mL | 16 µg/mL (≈ 54.8 µM) | 
C[C@@H]1O[C@@H]1P(=O)(O)O [FOSFOMYCIN] |  |  |  | Ratio [8]: 16
CN(C)[C@@H]1C(O)=C(C(N)=O)C(=O)[C@@]2(O)C(O)=C3C(=O)c4c(O)cccc4[C@@](C)(O)[C@H]3C[C@@H]12 |  |  |  | Activity [4]: inactive
N=C(N)SCc1ccccc1 [BENZYL CARBAMIMIDOTHIOATE] | 32 µg/mL (≈ 192 µM) | > 256 µg/mL | 64 µg/mL (≈ 385 µM) | 
CN[C@@H]1[C@H](O)[C@H](NC)[C@H]2O[C@@]3(O)C(=O)C[C@@H](C)O[C@H]3O[C@@H]2[C@H]1O |  |  |  | Activity [4]: inactive
N=C(N)SCc1ccc(Cl)cc1 | 16 µg/mL (≈ 79.7 µM) | > 256 µg/mL | 2 µg/mL (≈ 9.97 µM) | Kd [13]: 150 µM; Ratio [14]: 4; Ratio [8]: 32; Ratio [9]: 16
N=C(N)CSCc1ccc(Cl)cc1 | 128 µg/mL (≈ 596 µM) | > 256 µg/mL | > 256 µg/mL | 
N=C(N)SCc1ccc(Cl)c(Cl)c1 | 16 µg/mL (≈ 68 µM) | > 256 µg/mL | 2 µg/mL (≈ 8.51 µM) | Kd [13]: 200 µM; Ratio [8]: 32; Ratio [9]: 16; Activity [12]: Active
N=C(N)SCc1ccc(Br)cc1 | 16 µg/mL (≈ 65.3 µM) | > 256 µg/mL | 4 µg/mL (≈ 16.3 µM) | 
N=C(N)SCc1cccc(Cl)c1 | > 256 µg/mL | > 256 µg/mL | 64 µg/mL (≈ 319 µM) | 
N=C(N)SCCCc1ccc(Cl)cc1 | 128 µg/mL (≈ 560 µM) | > 256 µg/mL | > 256 µg/mL | 
N=C(N)OCc1ccc(Cl)cc1 | 32 µg/mL (≈ 173 µM) | > 256 µg/mL | 32 µg/mL (≈ 173 µM) | 
COc1ccc(CSC(=N)N)cc1 | 32 µg/mL (≈ 163 µM) | > 256 µg/mL | > 256 µg/mL | 
N=C(N)Sc1ccc(Cl)cc1 | 64 µg/mL (≈ 343 µM) | 4 µg/mL (≈ 21.4 µM) | > 256 µg/mL | 
N=C(N)SCCc1ccc(Cl)cc1 | 128 µg/mL (≈ 596 µM) | > 256 µg/mL | > 256 µg/mL | 
N=C(N)NCc1ccc(Cl)cc1 | 128 µg/mL (≈ 697 µM) | > 256 µg/mL | 256 µg/mL (≈ 1390 µM) | 
C/N=C(\NC)SCc1ccc(Cl)c(Cl)c1 | 256 µg/mL (≈ 973 µM) | > 256 µg/mL | 256 µg/mL (≈ 973 µM) | 
N=C(N)SCc1ccc(Cl)cc1Cl | 32 µg/mL (≈ 136 µM) | > 256 µg/mL | 1 µg/mL (≈ 4.25 µM) | 
N=C(N)c1ccc(Cl)cc1 | 64 µg/mL (≈ 414 µM) | 4 µg/mL (≈ 25.9 µM) | > 256 µg/mL | 
